An excerpt weighted towards active compounds, which were near 0.7% of everything screened.
Lipid droplet = hepatic lipid droplet formation modulation; actives 0.4% (n = 240,000); AID 1656; AML12 mouse hepatocytes, oleate lipid droplets, BODIPY imaging; inhibition, % at 6.5 µM;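 active = lipid droplet intensity inhibited by at least 50%, with more than 500 cells counted; inconclusive = wells with under 300 cells, treated as cytotoxic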
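material = mouse AML12 hepatocyte cell line, fixed after treatment | also added = 100 µM oleic acid challenge | doses = compound at 6.5 µM only | schedule = overnight exposure | technique = Image-based BODIPY and DAPI two-channel analysis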
GSK3A inh = inhibitors of human GSK-3 alpha kinase. AID 2650. actives 0.1% (n = 320,000). P49840. inhibition, % at 10 µM. ADP-Glo luminescence, 60 min;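 active = more than half of replicates show inhibition above 20%; inconclusive = some but at most half of replicates above 20% inhibition; inactive = no replicate shows inhibition above 20%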;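 note: GST-tagged GSK-3 alpha with peptide substrate and 25 µM ATP; 0% = DMSO neutral wells and 100% = GW8510 positive control wells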
HSV augment = increases HSV replication in cells; HSV replication augmentation in cells, fold increase; maximum fold increase; actives 0.005% (n = 220,000); in the data active = maximum fold increase above about 1.5; inconclusive = no clear call, values can overlap the other calls; tested in PC3 cells
Rce1 inh = yeast Ras-converting enzyme inhibition | calls only | actives 0.27% (n = 290,000) | yeast membranes, quenched prenylated peptide cleavage fluorescence | AID 2563;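 active = fall in fluorescence gain of 50% or more versus controls, with final raw signal at or below 3038400; inconclusive = same 50% fall but final raw signal above 3038400; inactive = fall in fluorescence gain under 50%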;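 note: plate controls were neutral control wells for no effect and wells lacking membranes for full effect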
Target sequence (Q03530 whole entry, looked up): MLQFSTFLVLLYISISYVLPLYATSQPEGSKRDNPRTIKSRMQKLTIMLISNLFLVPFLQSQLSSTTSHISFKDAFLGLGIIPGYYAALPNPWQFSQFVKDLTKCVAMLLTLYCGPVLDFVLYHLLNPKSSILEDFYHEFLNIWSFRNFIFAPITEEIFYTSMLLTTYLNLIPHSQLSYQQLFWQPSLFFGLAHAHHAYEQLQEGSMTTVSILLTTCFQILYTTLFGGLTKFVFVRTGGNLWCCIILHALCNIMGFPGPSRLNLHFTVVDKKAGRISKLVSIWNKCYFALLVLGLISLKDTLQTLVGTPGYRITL
GSK3B inh = human GSK3beta kinase inhibition; GST-GSK3beta kinase, ADP-Glo luminescence, 60 min; hits give low values; activity score (negative = inhibition), % at 10 µM; actives 0.038% (n = 300,000); P49841;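 active = more than half of replicate wells score below -50%, meaning over 50% inhibition versus plate controls; inconclusive = some replicates but at most half score below -50%; inactive = no replicate scores below -50%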;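 note: 0% = median DMSO wells and -100% = median GW8510 positive control wells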
Target sequence (P49841 whole entry, looked up): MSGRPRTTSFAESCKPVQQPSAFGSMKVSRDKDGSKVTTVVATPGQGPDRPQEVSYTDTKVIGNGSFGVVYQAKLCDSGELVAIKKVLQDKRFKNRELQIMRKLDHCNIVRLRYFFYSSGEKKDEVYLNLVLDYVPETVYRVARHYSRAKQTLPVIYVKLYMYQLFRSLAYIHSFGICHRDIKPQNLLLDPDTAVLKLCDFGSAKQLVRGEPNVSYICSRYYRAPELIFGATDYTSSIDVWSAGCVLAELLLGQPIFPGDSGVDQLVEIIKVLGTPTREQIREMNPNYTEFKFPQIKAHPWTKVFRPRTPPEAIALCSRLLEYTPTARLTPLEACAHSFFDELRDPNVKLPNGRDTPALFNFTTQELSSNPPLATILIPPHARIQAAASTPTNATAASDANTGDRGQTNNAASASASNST
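Test system: GST-tagged human GSK3beta kinase, cell-free; evaluation: activity score scaled between in-plate DMSO and GW8510 controls; measured by: ADP-Glo luminescence; incubation: 60 min reaction, RT; benchmarks: DMSO and 20 µM GW8510; reagent: peptide substrate plus 25 µM ATP (final); medium: Tris/MgCl2 kinase buffer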
STK33 inh = human STK33 kinase inhibition. inhibition, % at 10 µM. AID 2661. Q9BYT3. purified STK33, MBP phosphorylation, ADP-Glo luminescence. actives 0.073% (n = 320,000);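 active = inhibition at or above 25%, using the most active replicate where run in duplicate; inactive = inhibition below 25%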
An asterisk follows results filed as active; i = inactive; ? = inconclusive; . = not tested or not shown; + = active, no number.

SMILES | Lipid droplet | GSK3A inh | HSV augment | Rce1 inh | GSK3B inh | STK33 inh
Cc1ccc(/C=N/NC(=O)c2nnn(-c3nonc3N)c2-c2cccs2)cc1 | -0.3 | 38.9 | . | i | 1.6 | 0.2
Brc1cccc(CSc2nnc(-c3ccncc3)o2)c1 | 1.9 | 58.8* | i | i | -70.3* | 1.9
CN(C)c1ccc(-c2nn3c(-c4ccccc4Cl)nnc3s2)cc1 | . | -2.0 | i | i | -0.8 | 0.2
Cc1ccc2nc3c(c(N)c2c1)CCN3c1ccccc1 | . | 4.2 | i | i | 3.0 | 1.3
O=C1C=CC(O)(c2cc(=O)c3c(O)cc(O)cc3o2)C=C1 | -72.1 | 26.3 | i | i | -0.9 | 38.4*
C[C@]12CCC(=O)CC1=CCC1C3CC=C(C#N)[C@@]3(C)CC[C@@]12O (stereo partly specified) | -9.7 | -3.8 | . | i | 1.7 | 0.1
COc1ccc(S(=O)(=O)N2Cc3ccccc3CC2C(=O)Nc2nccs2)cc1 (stereo unspecified) | . | -2.5 | i | i | 2.3 | -1.4
CCc1nnc(NC(=O)c2ccc(NS(=O)(=O)c3ccccc3)cc2)s1 | -6.9 | -0.9 | i | + | -1.4 | -0.9
O=C(c1cnc2n(c1=O)CCS2)N1CCN(c2ccccc2Cl)CC1 | 0.2 | . | i | . | . | .
O=C(O)c1ccccc1NS(=O)(=O)c1ccc2c3c(cccc13)C(=O)N2 | 16.8 | . | i | . | 5.0 | -1.5
O=C(c1ccccc1)N1N=C(c2ccccc2)CC1c1ccccc1 (stereo unspecified) | . | -0.3 | . | i | 1.8 | -0.8
CC(C)OC(=O)c1c(N)n(CCCN2CCOCC2)c2nc3ccccc3nc12 | -3.5 | 1.6 | i | + | -0.4 | -2.2
COCCn1c(N)c(N(Cc2ccccc2)C(=O)c2oc3ccccc3c2C)c(=O)[nH]c1=O | -1.8 | 0.0 | i | i | 2.2 | -0.5
COC1(OC)N=C(N)C2(C#N)C(c3ccc(F)cc3)C12C#N (stereo unspecified) | 14.1 | 0.7 | i | i | 0.7 | -1.5
COc1ccccc1-n1c(-c2ccc(Cl)cc2)c[nH]c1=S | -7.5 | -2.7 | i | i | 0.8 | 0.8
COc1cccc(C2CC(c3cccs3)=NN2C(=O)CSc2nc3c(cnn3-c3ccc(F)cc3)c(=O)[nH]2)c1OC (stereo unspecified) | 6.9 | -2.0 | i | + | -4.3 | 0.8
CC(=O)OCC(=O)[C@@]12OC3(CCCC3)O[C@@H]1C[C@H]1[C@@H]3CCC4=CC(=O)C=C[C@]4(C)[C@@]3(F)[C@@H](O)C[C@@]12C | 14.1 | -1.5 | i | + | -3.6 | -2.0
CCCn1c2ccc(/C(C)=N\O)cc2c2cc(/C(C)=N/O)ccc21 | . | 0.9 | i | i | -1.7 | 44.4*
C/C=C/c1ccc(O)c(OC)c1 | . | -2.0 | . | . | . | -0.1
COCCn1c(SCC(=O)Nc2ncc(Cl)c(C)c2Cl)nc2ccccc21 | -3.2 | -1.7 | i | i | -1.9 | -0.9
O=C(NC(=S)N1CCCCCC1)c1ccccc1Cl | -0.4 | -2.3 | i | i | 4.4 | 0.3
Nc1nc(N)nc(-c2cc(O)ccc2O)n1 | . | 65.9* | . | . | . | 69.9*
CSc1ccc(CN2CCC(n3nccc3NC(=O)c3ccccc3C)CC2)cc1 | -7.4 | -1.0 | . | i | 1.6 | -1.0
COc1ccc2nc3c(cc2c1)c(NC(=O)c1cccs1)nn3CC(C)C | -45.8 | 72.6* | . | i | -92.0* | 4.7
Oc1cc(O)cc(/C=C/c2ccc(O)c(O)c2)c1 | . | 28.1 | . | . | . | 49.9*
SMILES | Lipid droplet | GSK3A inh | HSV augment | Rce1 inh | GSK3B inh | STK33 inh
CCOc1cc(CNC2CCCC2)ccc1OCc1ccccc1Cl | 1.5 | 3.8 | i | + | -2.0 | -0.5
Fc1c(F)c(F)c(N=Cc2ccc3ncccc3c2)c(F)c1F | 6.5 | 4.1 | i | i | -0.4 | 0.9
C/C(Cl)=C\Cn1c(O)c(N=NC(N)=S)c2cc(Br)ccc21 | -1.0 | 1.8 | i | + | -2.7 | 0.1
O=C(O)C[C@H](O)C[C@H](O)/C=C/c1c(C2CC2)nc2ccccc2c1-c1ccc(F)cc1 | . | . | i | i | 0.5 | .
O=C(CN(C1CCCCC1)S(=O)(=O)c1ccccc1)N1CCCC1 | 6.1 | 2.8 | i | i | 0.5 | 4.4
COc1ccc2oc3cc(C)[n+]([O-])c(-c4ccc(C)cc4)c3c2c1 | 10.6 | 52.7* | i | i | -55.1* | 1.4
COc1cccc(-c2ccc(-c3noc(-c4ccccc4F)n3)c(OC)n2)c1 | -2.0 | -1.7 | i | + | 0.9 | 0.0
CCC(Sc1nc2sc(C(=O)OC)c(C)c2c(=O)n1N)C(=O)N(CC)CC (stereo unspecified) | -14.1 | 0.2 | i | i | 2.5 | -1.6
O=C(CSc1nc2ccccc2c(=O)n1-c1ccccc1Cl)NC1CCS(=O)(=O)C1 (stereo unspecified) | . | 2.5 | . | . | . | -0.7
O=C1c2ccccc2C(=O)c2c1ccc(C(=O)N1CCCCC1)c2NCCO | . | -0.3 | i | i | 1.5 | 0.5
Cc1cc(N2C(=O)c3ccc(C(=O)Nc4ccc(O)cc4C(=O)O)cc3C2=O)no1 | 2.0 | 0.5 | . | i | -1.0 | 32.5*
CC(C)CNc1nc(N)c([N+](=O)[O-])c(NCC2CCCO2)n1 (stereo unspecified) | 2.0 | 58.9* | i | i | -36.5 | 1.2
CS(=O)(=O)N(CCC#N)Cc1ccc(/C=C2\C(=O)Nc3ccccc32)o1 | -8.4 | 4.1 | i | i | -6.8 | 11.0
Nc1nnnn1/N=C/c1ccccc1OCc1ccc(Cl)cc1Cl | . | 0.0 | i | + | -2.1 | 0.8
COc1ccc(-c2onc3ccc(C(=O)/C=C/N(C)C)cc23)cc1 | 2.4 | -0.4 | . | i | -3.6 | 31.2*
COC(=O)Cn1c(CCC(=O)O)ccc1-c1ccccc1 | . | -3.0 | i | + | 0.0 | -0.6
COc1ccc(CCN(C)C(=O)c2ccc(S(=O)(=O)Nc3ccccc3C)cc2)cc1OC | -4.9 | -1.9 | . | + | -25.9 | 4.7
c1ccc(Nc2ccnc(Nc3ccccc3)n2)cc1 | 15.1 | 14.1 | i | i | -0.5 | 35.9*
CCOC(=O)c1csc(-c2ccc(OC)c(OC)c2)n1 | -2.5 | . | i | . | -1.9 | -1.5
Cc1cc(S(=O)(=O)N2CCN(c3ccccc3F)CC2)ccc1-n1cnnn1 | 22.7 | -1.2 | . | i | -2.5 | -0.2
CC1CCc2c(sc(NC(=O)COC(=O)c3ccccc3NCc3ccco3)c2C#N)C1 (stereo unspecified) | 3.0 | -2.2 | i | + | -4.9 | 0.8
COC(=O)C1=CN(CC2CCCO2)C=C(C(=O)OC)C1c1cccc(O)c1 (stereo unspecified) | 15.4 | 0.3 | i | + | 0.6 | 2.0
Nc1nc(NCCCN2CCOCC2)nc(Nc2ccc(F)cc2)c1[N+](=O)[O-] | -8.9 | 51.0* | i | i | 12.0 | 0.3
CCOC(=O)c1c(C)[nH]c(C(=O)COC(=O)/C=C/c2ccc(OCC#N)c(OC)c2)c1C | 4.7 | -2.9 | i | i | -1.6 | -0.9
CCOC1(OCC)N=C(N)C2(C#N)C(c3ccc(NC(C)=O)cc3)C12C#N (stereo unspecified) | . | 59.9* | i | i | 3.2 | 12.5
CN(C)/C=C/C(=O)c1ccc2noc(-c3cccc(F)c3)c2c1 | . | 2.8 | . | i | 3.6 | 35.2*
